Reference: ChEMBL document CHEMBL2163259, “ADME-guided design and synthesis of aryloxanyl pyrazolone derivatives to block mutant superoxide dismutase 1 (SOD1) cytotoxicity and protein aggregation: potential application for the treatment of amyotrophic lateral sclerosis” (J Med Chem, 2012)
In brackets after ≈: the same amount, converted by molar mass. Values belong to the compound of their own block, whether it stands above or below them. Activity calls are given as the source filed them.

Tests used:
[1] = Intrinsic clearance in human microsomes at 5 uM incubated for 1 hr at 37 degC in presence of NADPH; format: ADME, Microsome
[2] = Intrinsic clearance in mouse microsomes at 5 uM incubated for 1 hr at 37 degC in presence of NADPH; format: ADME, Microsome
[3] = Aqueous solubility of the compound in PBS after 45 mins; format: physicochemical
[4] = Half life in mouse microsomes at 5 uM incubated for 1 hr at 37 degC in presence of NADPH; format: ADME, Microsome
[5] = (§1) Apparent permeability from apical to basolateral side in human Caco2 cells; format: ADME, cell-based; details: Caco-2
[6] = Efflux ratio of permeability from basolateral to apical side over apical to basolateral side in human Caco2 cells; format: ADME, cell-based; details: Caco-2
[7] = tested on: Superoxide dismutase [Cu-Zn] (Homo sapiens), P00441 [G94A]; assay: Inhibition of SOD1 G93A mutant aggregation-induced cytotoxicity in rat PC12 cells assessed as cell viability incubated for 24 hrs and measured 72 hrs post compound dose by cytotoxicity protection assay; format: cell-based; details: PC-12
Chain of Superoxide dismutase [Cu-Zn] (Homo sapiens), P00441 [G94A] (P00441 whole entry G94A, the tested form may be a part): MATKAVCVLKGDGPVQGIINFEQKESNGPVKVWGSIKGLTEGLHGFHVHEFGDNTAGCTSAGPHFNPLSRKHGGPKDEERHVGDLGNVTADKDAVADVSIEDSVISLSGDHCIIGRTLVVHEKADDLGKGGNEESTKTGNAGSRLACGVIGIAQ
Outline: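 PC12 cells expressing G93A SOD1-YFP fusion seeded 15000 cells/well, grown 24 h before dosing. 12-point dose response, top 32 μM, twofold dilutions. After 24 h, MG132 added (100 nM final). Viability measured 48 h later with Calcein-AM (1 μM final, 20 min, room temperature) fluorescence. EC50 derived from dose-response.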

[8] = Intrinsic clearance in human microsomes at 5 uM incubated for 1 hr at 37 degC in absence of NADPH; format: ADME, Microsome
[9] = tested on: Cerebral cortex neuron; assay: Cytoprotection in rat Primary cortical neurons incubated for 24 hrs and measured 72 hrs post compound dose by cytotoxicity protection assay; format: functional, cell-based
Outline: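 Primary cortical neurons from E18 Sprague-Dawley or Fischer 344 rat brain, dissociated with papain (2 mg/mL, 30 min, 37 °C), plated on poly-D-lysine at 20,000 cells/well, cultured 5 days (~90% neurons). Six-point dose response from 100 μM top, roughly one-third dilutions; 24 h pre-incubation, then MG132 100 nM. Viability read 48 h later by Calcein-AM (1 μM, 20 min, RT) fluorescence. Active = viability ≥5 SD above MG132 controls.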

[10] = Aqueous solubility of the compound in PBS after 16 hrs; format: physicochemical
[11] = (§2) Apparent permeability from basolateral to apical side in human Caco2 cells; format: ADME, cell-based; details: Caco-2
[12] = Half life in human microsomes at 5 uM incubated for 1 hr at 37 degC in presence of NADPH; format: ADME, Microsome
[13] = tested on: Mus musculus; assay: Neuroprotective activity in SOD1 G93A mutant B6SJL mouse ALS model assessed as extension of life span at 16 mg/kg; format: functional
[14] = tested on: Mus musculus; assay: Neuroprotective activity in SOD1 G93A mutant B6SJL mouse ALS model assessed as extension in life span at 22 mg/kg; format: functional
[15] = Drug metabolism in rat liver microsomes at 15 uM after 20 mins in presence of NADPH; format: ADME, Microsome; details: read-out: Drug metabolism
Outline: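 Rat liver microsomes (1 mg/mL protein) in PBS pH 7.4 with NADPH-regenerating system (1.3 mM NADP+, 3.3 mM glucose-6-phosphate, 0.4 U/mL G6PDH, 3.3 mM MgCl2). Compound at 15 μM, 37 °C for 0 and 20 min. HPLC on C18 (acetonitrile/water 25/75, 0.1% TFA). Peak-area response ratio to internal standard, normalised to t = 0.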

[16] = tested on: Liver microsomes; assay: Drug metabolism in rat liver microsomes assessed as sulfoxide metabolite formation at 5 uM incubated for 10 to 60 mins in presence of NADPH by HPLC analysis LC/MS/MS analysis; format: ADME, Microsome
Outline: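 Duplicate incubations at 5 μM with or without rat liver microsomes, with and without NADPH, for 0, 10, 20, 40 and 60 min. Protein precipitated with acetonitrile containing internal standard. Supernatant analysed by LC/MS/MS (C18, acetonitrile-water gradient, ESI, MRM). Controls lacked microsomes or compound.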

[17] = tested on: Liver microsomes; assay: Drug metabolism in rat liver microsomes assessed as sulfoxide metabolite formation at 15 uM incubated for 5 to 60 mins in presence of NADPH by HPLC analysis; format: ADME, Microsome
Outline: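 Substrate (15 μM) incubated at 37 °C with rat liver microsomes plus NADPH-regenerating system for 0–60 min. Reaction stopped with acetonitrile, chilled at −78 °C, centrifuged. Supernatant run on isocratic HPLC (acetonitrile/water 25/75, 0.1% TFA). Sulfoxide identified against synthetic sulfoxide and sulfone standards (10 μM) by retention time.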

[18] = tested on: Caco-2; assay: as §1; format: ADME, cell-based
[19] = tested on: Caco-2; assay: as §2; format: ADME, cell-based

- CLint scaled at 5 µM [1]: 4.5 mL/min/kg
- CLint scaled at 5 µM [2]: 15.3 mL/min/kg
- solubility at 0.75 h ([3]; PBS): ≥ 500 µM
- half-life at 5 µM [4]: > 1 h
- Papp A→B [5]: 27 ×10⁻⁶ cm/s
- efflux ratio [6]: 0.2
- CLint scaled at 5 µM [8]: 1.3 mL/min/kg
- solubility at 16 h ([10]; PBS): ≥ 500 µM
- Papp B→A [11]: 4.4 ×10⁻⁶ cm/s
- half-life at 5 µM [12]: > 1 h
SMILES: O=c1cc(CS(=O)(=O)c2cc(Cl)cc(Cl)c2)[nH][nH]1
- Activity [7]: 100%
- Activity [9]: Active

SMILES: O=c1cc(CSc2c(Cl)cccc2Cl)[nH][nH]1
- Activity [7]: 100%
- Activity [9]: Active

SMILES: Nc1nc2ccc(OC(F)(F)F)cc2s1 [RILUZOLE]
- Activity [13]: 7.5%
- Activity [14]: 11%

SMILES: O=c1cc(COc2cc(F)cc(F)c2)[nH][nH]1
- Activity [7]: 100%

SMILES: O=c1cc(CS(=O)(=O)c2ccc(Cl)cc2)[nH][nH]1
- Activity [7]: 100%

SMILES: O=c1cc(COc2cc(Br)cc(Br)c2)[nH][nH]1
- Activity [7]: 100%

- metabolised at 20 min, 15 µM [15]: 41%
SMILES: Cc1cc(-c2ccccc2)nnc1NCCN1CCOCC1 [MINAPRINE]

SMILES: O=c1cc(CSc2cc(Cl)cc(Cl)c2)[nH][nH]1
- Activity [7]: 100%

SMILES: O=c1cc(COc2cc(-c3ccccc3)cc(-c3ccccc3)c2)[nH][nH]1
- Activity [7]: 100%

SMILES: CC(C)(C)c1cccc(OCc2cc(=O)[nH][nH]2)c1
- Activity [7]: 100%

SMILES: O=c1cc(COc2cccc(Br)c2)[nH][nH]1
- Activity [7]: 100%

- metabolised at 20 min, 15 µM [15]: 88%
- Drug metabolism [16]: Active
- Drug metabolism [17]: Active
SMILES: O=c1cc(CSc2ccc(Cl)cc2)[nH][nH]1
- Activity [7]: 100%

SMILES: O=c1cc(COc2cc(C(F)(F)F)cc(C(F)(F)F)c2)[nH][nH]1
- Activity [7]: 100%

SMILES: Cc1cc([S+]([O-])Cc2cc(=O)[nH][nH]2)c(C)cc1Cl (stereo not drawn)
- Activity [7]: 100%

SMILES: CCc1ccc(OCc2cc(=O)[nH][nH]2)cc1
- Activity [7]: 100%

SMILES: Cc1cc(S(=O)(=O)Cc2cc(=O)[nH][nH]2)c(C)cc1Cl
- Activity [7]: 100%

- solubility ([3]; buffer, 0.75 h): 250 µM (≈ 56.2 µg/mL)
- t1/2 ([4]; 1 h, 5 µM): 2.38 h
- Papp [18]: 43 ×10⁻⁶ cm/s
- efflux ratio [6]: 0.6
- solubility ([10]; buffer, 16 h): 250 µM (≈ 56.2 µg/mL)
- Papp [19]: 28 ×10⁻⁶ cm/s
- t1/2 ([12]; 1 h, 5 µM): 2.32 h
SMILES: O=c1cc(COc2ccc(Cl)cc2)[nH][nH]1
- Activity [7]: 100%

SMILES: O=c1cc(C[S+]([O-])c2ccc(Cl)cc2)[nH][nH]1 (stereo not drawn)
- Activity [7]: 35%

SMILES: CCc1cccc(OCc2cc(=O)[nH][nH]2)c1
- Activity [7]: 100%

SMILES: O=c1cc(COc2cccc(-c3ccccc3)c2)[nH][nH]1
- Activity [7]: 100%
